According to ChEMBL document CHEMBL4145654, “Structure-Based Discovery of CF53 as a Potent and Orally Bioavailable Bromodomain and Extra-Terminal (BET) Bromodomain Inhibitor” (J Med Chem, 2018):

Experiments:
MDA-MB-231 = assay: Antitumor activity against human MDA-MB-231 cells xenografted in SCID mouse assessed as tumor growth inhibition at 50 mg/kg administered via oral gavage measured on day 44; format: functional; conditions: MDA-MB-231, po, 1056 h, read-out: TGI
Outline: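 Each SCID mouse received a single dorsal subcutaneous tumor of 5 × 10⁶ RS4;11 or MDA-MB-231 cells in 50% Matrigel. At about 100 mm3, mice were randomised to treatment or vehicle control groups. Dosing was by oral gavage at the stated schedules. Tumor volume was L × W²/2, and body weight was tracked. TGI versus vehicle at end of treatment was tested by unpaired two-tailed t-test.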

[1] = Plasma concentration in SCID mouse xenografted with human MDA-MB-231 cells at 50 mg/kg administered via oral gavage measured after 1 hr; format: ADME, organism-based
Outline: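 Limited PK in SCID mice bearing MDA-MB-231 tumors, 50 mg/kg given by oral gavage. Plasma and tumor tissue drug levels measured at two time points per compound. Values are the mean of two mice/tumors per time point.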

[2] = biological target: Bromodomain-containing protein 2 (Homo sapiens, UniProt P25440); assay: Binding affinity to human BRD2 bromodomain 2 (E348 to D455 residues) expressed in bacterial expression system by BROMOscan assay
[3] = biological target: Bromodomain-containing protein 1 (Homo sapiens, UniProt O95696); assay: Binding affinity to human BRD1 (E556 to A688 residues) expressed in bacterial expression system by BROMOScan assay
[4] = biological target: E3 ubiquitin-protein ligase TRIM33 (Homo sapiens, UniProt Q9UPN9); assay: Binding affinity to human TRIM33-phd-bromo (D882 to A1087 residues) expressed in bacterial expression system by BROMOscan assay
[5] = biological target: T1, Bromodomain-containing protein 4 (Homo sapiens, UniProt O60885); assay: Binding affinity to human BRD4 bromodomain 2 (K333 to E460 residues) expressed in bacterial expression system by BROMOscan assay
Protein polybromo-1 [6] = biological target: T2, Protein polybromo-1 (Homo sapiens, UniProt Q86U86); assay: Binding affinity to human PBRM1 bromodomain 2 (S178 to E291 residues) expressed in bacterial expression system by BROMOScan assay
[7] = AUC in Balb/c mouse at 25 mg/kg, po by LC-MS/MS analysis; format: ADME, organism-based; conditions: in vivo
Outline: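 Balb/c mice dosed iv at 5.0 mg/kg or po at 25 mg/kg, compound in vehicle of 20% (v/v) PCP and 70% (v/v) PBS. Serial blood samples taken at 0, 5, 15, 30 min and 1, 2, 4, 6, 8, 24 h. Plasma obtained by centrifugation and stored at −80 °C. Analysis by LC-MS/MS, positive-ion MRM. Parameters from noncompartmental analysis.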

Protein polybromo-1 [8] = biological target: T2, Protein polybromo-1; assay: Binding affinity to human PBRM1 bromodomain 5 (S645 to D766 residues) expressed in bacterial expression system by BROMOScan assay
Homo sapiens [9] = species: Homo sapiens; assay: Selectivity index, ratio of Kd for human CREBBP (R1081 to G1197 residues) to Kd for human BRD2 bromodomain 1 (K71 to N194 residues)
Homo sapiens [10] = species: Homo sapiens; assay: Selectivity index, ratio of Kd for human CECR2 (P423 to D543 residues) to Kd for human BRDT bromodomain 2 (K250 to E382 residues)
Homo sapiens [11] = species: Homo sapiens; assay: Selectivity index, ratio of Kd for human CREBBP (R1081 to G1197 residues) to Kd for human BRD4 bromodomain 1 (N44 to E168 residues)
[12] = biological target: Serine/threonine-protein kinase PLK4 (Homo sapiens, UniProt O00444); assay: Inhibition of human PLK4 using casein as substrate in presence of [gamma-33P]-ATP
CREB-binding protein = CREB-binding protein (Homo sapiens, UniProt Q92793); assay: Binding affinity to human CREBBP (R1081 to G1197 residues) expressed in bacterial expression system by BROMOscan assay
[13] = biological target: Transcription intermediary factor 1-alpha (Homo sapiens, UniProt O15164); assay: Binding affinity to human TRIM24 (P790 to P977 residues) expressed in bacterial expression system by BROMOScan assay
Homo sapiens [14] = species: Homo sapiens; assay: Selectivity index, ratio of Kd for human EP300 (A1040 to G1161 residues) to Kd for human BRD2 bromodomain 2 (E348 to D455 residues)
[15] = biological target: Nucleosome-remodeling factor subunit BPTF (Homo sapiens, UniProt Q12830); assay: Binding affinity to human FALZ (S2791 to H2911 residues) expressed in bacterial expression system by BROMOScan assay
[16] = biological target: Transcription initiation factor TFIID subunit 1-like (Homo sapiens, UniProt Q8IZX4); assay: Binding affinity to human TAF1L bromodomain 2 (Q1523 to D1654 residues) expressed in bacterial expression system by BROMOScan assay
MOLM-13 = assay: Growth inhibition of human MOLM13 cells after 4 days by WST-8 assay; format: functional, cell-based; conditions: MOLM-13, 96 h
Outline: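 Leukemia cells, used within 3 months of thaw, were seeded at 10 000 cells/well and exposed to serially diluted compound in culture medium for 4 days. WST-8 reagent was added at 10% (v/v) final for 1−3 h, and absorbance was read at 450 nm. Readings were normalized to DMSO-treated cells, and the IC50 was fitted by nonlinear regression.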

[17] = biological target: Bromodomain-containing protein 7 (Homo sapiens, UniProt Q9NPI1); assay: Binding affinity to human BRD7 (L125 to R254 residues) expressed in bacterial expression system by BROMOScan assay
Homo sapiens [18] = species: Homo sapiens; assay: Selectivity index, ratio of Kd for human CECR2 (P423 to D543 residues) to Kd for human BRD2 bromodomain 2 (E348 to D455 residues)
Mus musculus = assay: Toxicity in SCID mouse xenografted with human RS4:11 cells assessed as change in body weight at 10 to 50 mg/kg administered via oral gavage measured 2 to 3 times per week during compound dosing and measured weekly post treatment; format: organism-based; conditions: in vivo
Outline: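 Xenografts raised by subcutaneous dorsal injection of 5 × 10⁶ cells in 50% Matrigel into SCID mice, one tumor per mouse. Mice randomized to treatment or vehicle groups at about 100 mm3 tumor volume. Compounds given by oral gavage at the indicated dose-schedules, with percentage body-weight change tracked alongside tumor volume (L × W²/2).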

Homo sapiens [19] = species: Homo sapiens; assay: Selectivity index, ratio of Kd for human CREBBP (R1081 to G1197 residues) to Kd for human BRD3 bromodomain 2 (G306 to P416 residues)
[20] = biological target: Bromodomain testis-specific protein (Homo sapiens, UniProt Q58F21); assay: Binding affinity to human BRDT bromodomain 1 (N21 to E137 residues) expressed in bacterial expression system by BROMOscan assay
[21] = biological target: T1, Bromodomain-containing protein 4; assay: Binding affinity to human BRD4 bromodomain 1 (N44 to E168 residues) expressed in bacterial expression system by BROMOscan assay
Homo sapiens [22] = species: Homo sapiens; assay: Selectivity index, ratio of Kd for human CECR2 (P423 to D543 residues) to Kd for human BRD3 bromodomain 2 (G306 to P416 residues)

T2 sequence (Q86U86 whole entry, the tested form may be a part): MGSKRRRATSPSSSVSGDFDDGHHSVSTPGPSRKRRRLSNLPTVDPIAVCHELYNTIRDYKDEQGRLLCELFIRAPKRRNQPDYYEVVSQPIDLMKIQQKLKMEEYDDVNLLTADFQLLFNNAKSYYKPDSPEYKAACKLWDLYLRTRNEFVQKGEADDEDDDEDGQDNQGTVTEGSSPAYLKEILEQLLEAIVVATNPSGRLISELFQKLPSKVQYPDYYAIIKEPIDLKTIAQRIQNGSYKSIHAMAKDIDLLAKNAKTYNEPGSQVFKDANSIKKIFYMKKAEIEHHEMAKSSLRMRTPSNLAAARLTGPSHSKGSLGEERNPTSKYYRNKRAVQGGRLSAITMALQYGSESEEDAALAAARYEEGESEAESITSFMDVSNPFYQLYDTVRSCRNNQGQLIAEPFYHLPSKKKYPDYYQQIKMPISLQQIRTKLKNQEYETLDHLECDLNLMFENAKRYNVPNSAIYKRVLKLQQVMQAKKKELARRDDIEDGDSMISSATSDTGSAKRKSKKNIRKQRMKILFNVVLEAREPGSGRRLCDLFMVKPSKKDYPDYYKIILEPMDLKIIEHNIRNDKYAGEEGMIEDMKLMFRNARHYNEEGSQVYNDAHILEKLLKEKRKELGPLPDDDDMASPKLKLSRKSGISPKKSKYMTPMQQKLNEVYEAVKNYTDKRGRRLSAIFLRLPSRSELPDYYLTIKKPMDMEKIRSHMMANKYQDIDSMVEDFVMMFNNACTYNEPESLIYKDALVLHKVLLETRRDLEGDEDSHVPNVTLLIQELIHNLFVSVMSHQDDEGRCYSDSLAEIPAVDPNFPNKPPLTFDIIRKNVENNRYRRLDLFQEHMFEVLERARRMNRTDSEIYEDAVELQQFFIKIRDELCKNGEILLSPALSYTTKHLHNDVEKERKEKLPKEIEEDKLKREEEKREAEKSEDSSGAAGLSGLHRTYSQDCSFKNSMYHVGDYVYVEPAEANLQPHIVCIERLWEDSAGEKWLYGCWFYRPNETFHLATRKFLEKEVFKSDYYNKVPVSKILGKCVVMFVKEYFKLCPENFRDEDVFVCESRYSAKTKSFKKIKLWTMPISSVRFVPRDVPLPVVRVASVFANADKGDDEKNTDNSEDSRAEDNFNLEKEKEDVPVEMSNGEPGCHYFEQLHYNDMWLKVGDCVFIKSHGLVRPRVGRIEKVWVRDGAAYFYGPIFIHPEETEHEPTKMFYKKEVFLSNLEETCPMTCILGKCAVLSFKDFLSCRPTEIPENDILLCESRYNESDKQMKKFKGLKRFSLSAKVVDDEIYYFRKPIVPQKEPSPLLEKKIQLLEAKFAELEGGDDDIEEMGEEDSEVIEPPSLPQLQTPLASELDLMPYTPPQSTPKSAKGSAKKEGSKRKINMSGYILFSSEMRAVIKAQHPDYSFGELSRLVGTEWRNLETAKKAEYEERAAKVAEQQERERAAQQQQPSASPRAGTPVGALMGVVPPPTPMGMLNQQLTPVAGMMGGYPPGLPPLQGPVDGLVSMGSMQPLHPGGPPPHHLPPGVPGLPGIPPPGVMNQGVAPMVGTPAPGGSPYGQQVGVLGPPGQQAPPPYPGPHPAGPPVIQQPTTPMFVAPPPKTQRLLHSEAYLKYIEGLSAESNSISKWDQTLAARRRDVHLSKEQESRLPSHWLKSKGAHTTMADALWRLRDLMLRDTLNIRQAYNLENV
Transcription initiation factor TFIID subunit 1-like, sequence (Q8IZX4 whole entry, the tested form may be a part): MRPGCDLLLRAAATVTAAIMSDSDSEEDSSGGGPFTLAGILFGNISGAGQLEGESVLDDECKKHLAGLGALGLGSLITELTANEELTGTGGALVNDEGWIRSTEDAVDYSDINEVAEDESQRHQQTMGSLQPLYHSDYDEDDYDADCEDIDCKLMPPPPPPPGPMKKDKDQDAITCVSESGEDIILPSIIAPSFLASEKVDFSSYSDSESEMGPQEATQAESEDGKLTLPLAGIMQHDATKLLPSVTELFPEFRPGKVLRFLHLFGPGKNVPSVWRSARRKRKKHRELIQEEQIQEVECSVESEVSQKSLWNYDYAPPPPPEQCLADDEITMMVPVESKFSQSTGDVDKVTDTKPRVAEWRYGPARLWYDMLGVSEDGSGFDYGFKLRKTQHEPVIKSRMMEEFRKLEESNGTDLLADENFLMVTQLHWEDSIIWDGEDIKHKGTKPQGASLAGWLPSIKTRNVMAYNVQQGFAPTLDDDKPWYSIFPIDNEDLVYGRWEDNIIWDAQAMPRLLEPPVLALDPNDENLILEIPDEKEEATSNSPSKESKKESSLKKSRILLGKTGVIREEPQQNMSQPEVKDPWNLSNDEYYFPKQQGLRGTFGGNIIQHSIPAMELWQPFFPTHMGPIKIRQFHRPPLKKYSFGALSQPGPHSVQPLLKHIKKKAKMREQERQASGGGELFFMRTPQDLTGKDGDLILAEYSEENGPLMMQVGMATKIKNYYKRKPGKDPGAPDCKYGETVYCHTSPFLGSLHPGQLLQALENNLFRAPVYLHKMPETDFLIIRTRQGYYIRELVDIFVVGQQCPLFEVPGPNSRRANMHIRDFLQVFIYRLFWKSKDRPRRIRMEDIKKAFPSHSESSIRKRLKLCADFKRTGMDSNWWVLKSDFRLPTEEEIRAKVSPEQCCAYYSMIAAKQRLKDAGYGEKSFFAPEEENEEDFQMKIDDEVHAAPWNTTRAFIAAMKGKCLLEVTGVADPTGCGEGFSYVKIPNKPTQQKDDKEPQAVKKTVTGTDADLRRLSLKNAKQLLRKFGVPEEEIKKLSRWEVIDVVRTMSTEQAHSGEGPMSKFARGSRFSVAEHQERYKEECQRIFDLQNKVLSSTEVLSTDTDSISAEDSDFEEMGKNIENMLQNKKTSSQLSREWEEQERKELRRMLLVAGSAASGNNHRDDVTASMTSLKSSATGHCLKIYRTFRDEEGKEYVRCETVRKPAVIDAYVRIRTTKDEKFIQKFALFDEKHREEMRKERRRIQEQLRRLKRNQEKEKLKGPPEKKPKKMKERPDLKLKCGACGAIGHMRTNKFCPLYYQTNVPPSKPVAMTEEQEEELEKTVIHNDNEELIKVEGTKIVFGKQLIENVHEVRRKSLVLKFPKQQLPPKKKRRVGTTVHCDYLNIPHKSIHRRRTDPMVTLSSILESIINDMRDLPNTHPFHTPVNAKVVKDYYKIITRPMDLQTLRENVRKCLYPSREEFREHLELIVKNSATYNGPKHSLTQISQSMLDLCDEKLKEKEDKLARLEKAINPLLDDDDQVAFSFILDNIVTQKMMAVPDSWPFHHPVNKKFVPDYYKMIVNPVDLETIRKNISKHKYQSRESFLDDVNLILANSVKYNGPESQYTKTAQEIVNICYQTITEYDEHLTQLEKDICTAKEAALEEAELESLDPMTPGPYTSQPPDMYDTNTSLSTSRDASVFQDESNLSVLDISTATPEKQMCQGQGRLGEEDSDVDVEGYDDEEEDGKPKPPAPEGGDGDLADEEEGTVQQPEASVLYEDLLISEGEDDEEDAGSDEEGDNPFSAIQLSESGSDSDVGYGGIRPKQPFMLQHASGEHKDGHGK
Bromodomain-containing protein 7, sequence (Q9NPI1 whole entry, the tested form may be a part): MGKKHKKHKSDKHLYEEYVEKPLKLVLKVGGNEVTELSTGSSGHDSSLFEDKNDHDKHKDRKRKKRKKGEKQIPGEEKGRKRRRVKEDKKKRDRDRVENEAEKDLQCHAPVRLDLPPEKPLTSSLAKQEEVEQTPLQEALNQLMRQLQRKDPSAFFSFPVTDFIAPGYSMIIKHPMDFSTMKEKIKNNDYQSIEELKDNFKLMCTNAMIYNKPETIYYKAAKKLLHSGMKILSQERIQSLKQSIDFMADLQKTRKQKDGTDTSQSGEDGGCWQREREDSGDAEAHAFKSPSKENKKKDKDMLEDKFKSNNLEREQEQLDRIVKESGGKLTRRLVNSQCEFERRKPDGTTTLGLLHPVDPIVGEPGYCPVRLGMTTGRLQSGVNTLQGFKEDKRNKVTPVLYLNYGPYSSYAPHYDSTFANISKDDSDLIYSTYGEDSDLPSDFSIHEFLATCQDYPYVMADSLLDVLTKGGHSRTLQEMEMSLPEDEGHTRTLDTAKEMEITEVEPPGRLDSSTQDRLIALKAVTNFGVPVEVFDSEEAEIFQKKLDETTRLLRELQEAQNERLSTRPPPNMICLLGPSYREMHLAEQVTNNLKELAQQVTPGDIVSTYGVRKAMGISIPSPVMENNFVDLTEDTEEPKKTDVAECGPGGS
Bromodomain-containing protein 2, sequence (P25440 whole entry, the tested form may be a part): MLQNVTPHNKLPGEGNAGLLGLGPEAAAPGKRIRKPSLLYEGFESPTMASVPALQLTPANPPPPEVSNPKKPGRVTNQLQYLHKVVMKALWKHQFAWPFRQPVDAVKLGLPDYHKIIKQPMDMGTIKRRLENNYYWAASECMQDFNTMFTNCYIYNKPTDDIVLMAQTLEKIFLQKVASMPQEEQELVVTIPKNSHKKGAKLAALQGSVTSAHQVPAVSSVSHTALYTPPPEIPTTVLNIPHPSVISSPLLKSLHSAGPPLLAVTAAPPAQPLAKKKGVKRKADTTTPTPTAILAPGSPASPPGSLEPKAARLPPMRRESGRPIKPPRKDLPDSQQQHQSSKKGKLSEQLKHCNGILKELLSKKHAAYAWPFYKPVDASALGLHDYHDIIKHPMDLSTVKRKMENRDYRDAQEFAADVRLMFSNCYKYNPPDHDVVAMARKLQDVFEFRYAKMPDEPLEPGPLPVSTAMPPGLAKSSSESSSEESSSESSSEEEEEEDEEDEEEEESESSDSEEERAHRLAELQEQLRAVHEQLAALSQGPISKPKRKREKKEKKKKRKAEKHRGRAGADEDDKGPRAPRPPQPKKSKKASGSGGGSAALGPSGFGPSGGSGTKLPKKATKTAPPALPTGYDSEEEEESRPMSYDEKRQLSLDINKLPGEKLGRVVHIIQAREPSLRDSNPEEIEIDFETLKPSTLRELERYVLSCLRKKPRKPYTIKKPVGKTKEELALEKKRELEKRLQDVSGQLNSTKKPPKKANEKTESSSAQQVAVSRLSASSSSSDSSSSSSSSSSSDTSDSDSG

COc1cc2c(cc1-c1c(C)noc1C)[nH]c1nc(C)nc(Nc3cc(C4CC4)nn3C)c12
inhibition in vivo at 50 mg/kg (MDA-MB-231): 77.3% | concentration at 1 h [1]: 12600 ng/mL | Kd [2]: 0.6 nM | Kd [3]: > 5000 nM | Kd [4]: > 5000 nM | Kd [5]: 0.8 nM | Kd (Protein polybromo-1 [6]): > 3000 nM | AUC [7]: 32.2 µM·h | Kd (Protein polybromo-1 [8]): > 5000 nM | Selectivity Index (Homo sapiens [9]): > 20 | Selectivity Index (Homo sapiens [10]): > 50 | Selectivity Index (Homo sapiens [11]): > 20 | IC50 [12]: 3900 nM | Kd (CREB-binding protein): 47 nM | Kd [13]: > 4000 nM | Selectivity Index (Homo sapiens [14]): > 50 | Kd [15]: > 5000 nM | Kd [16]: > 5000 nM | IC50 (MOLM-13): 7 nM | Kd [17]: > 5000 nM | Selectivity Index (Homo sapiens [18]): > 50 | Activity (Mus musculus): Non-Toxic | Selectivity Index (Homo sapiens [19]): > 20 | Kd [20]: 2 nM | Kd [21]: 2.2 nM | Selectivity Index (Homo sapiens [22]): > 50
